Article PMC5900894 (Chemmedchem, 2018)

Tests used:
[1] = DOSY NMR diffusion coefficient / aggregation; assay type: physicochemical; details: FP7 500 μM alone, 310 K, 10 % DMSO in PBS 100 mM pH 5.5
Procedure, shortened: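 Test glycolipid was diluted from a 50 mM DMSO stock into 100 mM PBS pH 5.5 (final DMSO 10 %) and examined at 500 μM by DOSY NMR. Spectra were recorded on the glycolipid alone, then after stepwise peptide additions up to [peptide]/[glycolipid] molar ratios of 0.06 or 0.1. Peptides came from 20 mM DMSO stocks.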

[2] = test system: human peripheral blood mononuclear cells; experiment: IL‐1β production in LPS‐stimulated human PBMCs; assay type: cell-based; details: pre‐incubated 30 min, LPS 100 ng mL^−1, overnight; tested 0.1, 1, 5, 10 μM
Procedure, shortened: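 PBMCs came from buffy coats diluted 1:1 in PBS and separated by density gradient centrifugation. Cells were washed, checked for viability with 0.1 % trypan blue, and resuspended in RPMI 1640 with 10 % FBS, penicillin and streptomycin in U-bottom wells. Test glycolipid alone or its 1:1 mix with peptide (0.1, 1, 5, 10 μM) was added 30 min before smooth LPS (100 ng mL⁻¹). IL-1β release was the read-out.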

CCCCCCCCCCCCCC(=O)N[C@H]1[C@@H](OP(=O)(O)O)O[C@H](CO)[C@@H](OP(=O)(O)O)[C@@H]1OC(=O)CCCCCCCCCCCCC [FP7]
D (diffusion coefficient of FP7) [1]: 6.31×10^−11 m^2 s^−1 | concentration halving the amount of IL‐1β released [2]: 5 µM
